In one assay the test system is MG-63. As to the kind of experiment: Antiproliferative activity against human MG63 cells after 48 hrs by MTT assay. The format is functional, cell-based. Particulars: MG-63, 48 h; call rule not given here. The procedure, abridged:
(§1)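 MTT read-out of antiproliferative activity across cancer lines HepG-2, NCI-H460, MGC-803, A549 and MG-63 and normal liver line HL-7702. IC50 given as mean ± S.D. of three separate experiments, each run in triplicate.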
(In general: Tetrazolium dyes change colour on reduction, which living cells bring about.)

Another assay deals with NCI-H460. As to the kind of experiment: Antiproliferative activity against human NCI-H460 cells after 48 hrs by MTT assay. The format is functional, cell-based. The following applies: NCI-H460, 48 h. The essentials:
as §1

For a further assay, the system named is A549. As to the kind of experiment: Antiproliferative activity against human A549 cells after 48 hrs by MTT assay. The format is functional, cell-based. The following applies: A549, 48 h. The essentials:
as §1

The subject of a further assay is L02. Put plainly: Antiproliferative activity against human HL-7702 cells after 48 hrs by MTT assay. The assay is classed as functional, cell-based. Particulars: L02, 48 h. The essentials:
as §1

For a further assay, the system named is MGC-803. Put plainly: Antiproliferative activity against human MGC803 cells after 48 hrs by MTT assay. The assay is classed as functional, cell-based. The following applies: MGC-803, 48 h. The procedure, abridged: as §1
Assay [1] can be described thus: Inhibition of TNF-alpha induced NF-kappaB activation in human A549 cells after 7 hrs by Bright-Glo luciferase reporter gene assay. The format is cell-based. The essentials:
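A549 cells transiently cotransfected with an NF-κB-Luc reporter and stimulated with TNF-α. Luciferase read-out of inhibition gives IC50, the mean of at least three independent experiments each with triplicates.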

The subject of the next assay is HepG2. Put plainly: Antiproliferative activity against human HepG2 cells after 48 hrs by MTT assay. The format is functional, cell-based. Particulars: HepG2, 48 h. The essentials:
as §1

Where [2] appears, read: Homo sapiens, A549, 7 h, read-out: IC50.

Take `CCOP(=O)(OCC)C(Nc1ccc(CC(=O)NCCCNC(=O)[C@@]2(C)CC[C@]3(C)CC[C@]4(C)C(=CC(=O)[C@@H]5[C@@]6(C)CC[C@H](O)C(C)(C)[C@@H]6CC[C@]54C)[C@@H]3C2)cc1)c1cccc(OC)c1` (stereo partly specified): the IC50 was 46.6 µM in the assay with MG-63; over 50 µM with NCI-H460; over 50 µM in the assay on A549; over 50 µM in the assay on L02; 45.2 µM in the assay on MGC-803; “Not Active” in assay [1] (a549). The IC50 in the assay with HepG2 is over 50 µM.
As to `CCOP(=O)(OCC)C(Nc1ccc(CC(=O)NCCCNC(=O)[C@@]2(C)CC[C@]3(C)CC[C@]4(C)C(=CC(=O)[C@@H]5[C@@]6(C)CC[C@H](OC(C)=O)C(C)(C)[C@@H]6CC[C@]54C)[C@@H]3C2)cc1)c1ccccc1` (stereo partly specified), the 50% inhibitory concentration (IC50) was 25.3 µM in the assay on MG-63; 23.2 µM in the assay with NCI-H460; 30.3 µM with A549; over 50 µM with L02; 21 µM in the assay on MGC-803; 22.1 µM in assay [1] (setting [2]). Besides, in the assay on HepG2, the IC50 worked out at 31.6 µM.
On to `CCOP(=O)(OCC)C(Nc1ccc(CC(=O)NCCCNC(=O)[C@@]2(C)CC[C@]3(C)CC[C@]4(C)C(=CC(=O)[C@@H]5[C@@]6(C)CC[C@H](OC(C)=O)C(C)(C)[C@@H]6CC[C@]54C)[C@@H]3C2)cc1)c1ccc(OC)cc1` (stereo partly specified), for which the 50% inhibitory concentration (IC50) in the assay on MG-63 was 19.1 µM; with NCI-H460, 18.8 µM; in the assay on A549 it was 19.3 µM; with L02 it was over 50 µM; in the assay on MGC-803 it was 18.2 µM; in assay [1] (setting [2]) it was 5.03 µM. For the same molecule, in the assay on HepG2, it took 19.3 µM to reach half-maximal inhibition (IC50).
As for `CCOP(=O)(OCC)C(Nc1ccc(CC(=O)NCCCCNC(=O)[C@@]2(C)CC[C@]3(C)CC[C@]4(C)C(=CC(=O)[C@@H]5[C@@]6(C)CC[C@H](O)C(C)(C)[C@@H]6CC[C@]54C)[C@@H]3C2)cc1)c1ccc(Br)cc1` (stereo partly specified), the IC50 in the assay on MG-63 was 24.6 µM; in the assay on NCI-H460, 25.2 µM; in the assay with A549 it was 24.9 µM; in the assay with L02, over 50 µM; in the assay on MGC-803, 30.9 µM; in assay [1] (setting [2]), 16.3 µM. This molecule also showed an IC50 in the assay on HepG2 of 29.2 µM.
Regarding `CCOP(=O)(OCC)C(Nc1ccc(CC(=O)NCCCCNC(=O)[C@@]2(C)CC[C@]3(C)CC[C@]4(C)C(=CC(=O)[C@@H]5[C@@]6(C)CC[C@H](OC(C)=O)C(C)(C)[C@@H]6CC[C@]54C)[C@@H]3C2)cc1)c1ccc(Br)cc1` (stereo partly specified), the IC50 with MG-63 is 19.2 µM; in the assay on NCI-H460, 10.2 µM; in the assay on A549 it was 17.3 µM; in the assay with L02 it was over 50 µM; in the assay with MGC-803 it was 17.4 µM; in assay [1] (setting [2]) it was 11.1 µM. The molecule also gave an IC50 with HepG2 of 19.8 µM.
Take `CCOP(=O)(OCC)C(Nc1ccc(CC(=O)NCCCCNC(=O)[C@@]2(C)CC[C@]3(C)CC[C@]4(C)C(=CC(=O)[C@@H]5[C@@]6(C)CC[C@H](OC(C)=O)C(C)(C)[C@@H]6CC[C@]54C)[C@@H]3C2)cc1)c1ccc(OC)cc1` (stereo partly specified): the IC50 was 13.9 µM with MG-63; 14.1 µM in the assay on NCI-H460; 15.2 µM in the assay on A549; over 50 µM in the assay on L02; 16.3 µM in the assay on MGC-803; 2.01 µM in assay [1] (setting [2]). The same molecule came in with a concentration for half-maximal inhibition (IC50) with HepG2 of 15.3 µM.
Consider `CCOP(=O)(OCC)C(Nc1ccc(CC(=O)NCCCNC(=O)[C@@]2(C)CC[C@]3(C)CC[C@]4(C)C(=CC(=O)[C@@H]5[C@@]6(C)CC[C@H](OC(C)=O)C(C)(C)[C@@H]6CC[C@]54C)[C@@H]3C2)cc1)c1cccc(F)c1` (stereo partly specified), for which the IC50 with MG-63 is over 50 µM; with NCI-H460, 29.5 µM; in the assay with A549, 34 µM; in the assay on L02 it was over 50 µM; in the assay with MGC-803 it was 27.2 µM; in assay [1] (setting [2]) it was over 30 µM. For the same molecule, the IC50 in the assay with HepG2 turned out to be 37.7 µM.
`CCOP(=O)(OCC)C(Nc1ccc(CC(=O)NCCCCNC(=O)[C@@]2(C)CC[C@]3(C)CC[C@]4(C)C(=CC(=O)[C@@H]5[C@@]6(C)CC[C@H](O)C(C)(C)[C@@H]6CC[C@]54C)[C@@H]3C2)cc1)c1cccc(Br)c1` (stereo partly specified): the IC50 is over 50 µM in the assay with MG-63; over 50 µM with NCI-H460; over 50 µM in the assay with A549; over 50 µM in the assay on L02; over 50 µM in the assay with MGC-803; over 30 µM in assay [1] (setting [2]). Besides, the IC50 in the assay on HepG2 was over 50 µM.
With `CCOP(=O)(OCC)C(Nc1ccc(CC(=O)NCCCNC(=O)[C@@]2(C)CC[C@]3(C)CC[C@]4(C)C(=CC(=O)[C@@H]5[C@@]6(C)CC[C@H](O)C(C)(C)[C@@H]6CC[C@]54C)[C@@H]3C2)cc1)c1ccc(Br)cc1` (stereo partly specified), the IC50 with MG-63 was 25.1 µM; with NCI-H460 it was 20.3 µM; with A549, 31.9 µM; in the assay on L02, over 50 µM; with MGC-803, 35.7 µM; in assay [1] (setting [2]) it was over 30 µM. The IC50 in the assay on HepG2 was determined as 35.6 µM.
Consider `CCOP(=O)(OCC)C(Nc1ccc(CC(=O)NCCCCNC(=O)[C@@]2(C)CC[C@]3(C)CC[C@]4(C)C(=CC(=O)[C@@H]5[C@@]6(C)CC[C@H](O)C(C)(C)[C@@H]6CC[C@]54C)[C@@H]3C2)cc1)c1ccc(OC)cc1` (stereo partly specified), for which the IC50 in the assay on MG-63 was 17.2 µM; in the assay on NCI-H460, 24 µM; with A549, 25.2 µM; with L02 it was over 50 µM; in the assay on MGC-803 it was 22.2 µM; in assay [1] (setting [2]), 13.1 µM. The same molecule registered a half-maximal inhibitory concentration (IC50) in the assay with HepG2 of 32.2 µM.
In the case of `CCOP(=O)(OCC)C(Nc1ccc(CC(=O)NCCCNC(=O)[C@@]2(C)CC[C@]3(C)CC[C@]4(C)C(=CC(=O)[C@@H]5[C@@]6(C)CC[C@H](O)C(C)(C)[C@@H]6CC[C@]54C)[C@@H]3C2)cc1)c1ccccc1` (stereo partly specified), the IC50 with MG-63 is 31 µM; with NCI-H460, 46.1 µM; in the assay with A549 it was 36 µM; with L02, over 50 µM; in the assay with MGC-803, 31.1 µM; in assay [1] (setting [2]) it was 28.2 µM. The IC50 in the assay on HepG2 came out at 40.4 µM.
On to `CCOP(=O)(OCC)C(Nc1ccc(CC(=O)NCCCCNC(=O)[C@@]2(C)CC[C@]3(C)CC[C@]4(C)C(=CC(=O)[C@@H]5[C@@]6(C)CC[C@H](O)C(C)(C)[C@@H]6CC[C@]54C)[C@@H]3C2)cc1)c1ccccc1` (stereo partly specified), for which the IC50 with MG-63 is 27.8 µM; in the assay with NCI-H460, 30.5 µM; in the assay on A549 it was 33.2 µM; in the assay on L02 it was over 50 µM; with MGC-803 it was 36.3 µM; in assay [1] (setting [2]), 25.1 µM. In the assay with HepG2, this molecule registered an IC50 of 37.1 µM.
Consider `CCOP(=O)(OCC)C(Nc1ccc(CC(=O)NCCCCNC(=O)[C@@]2(C)CC[C@]3(C)CC[C@]4(C)C(=CC(=O)[C@@H]5[C@@]6(C)CC[C@H](OC(C)=O)C(C)(C)[C@@H]6CC[C@]54C)[C@@H]3C2)cc1)c1cccc(Br)c1` (stereo partly specified), for which the IC50 in the assay with MG-63 is over 50 µM; in the assay on NCI-H460 it was 47.6 µM; in the assay on A549 it was 39.6 µM; with L02, over 50 µM; in the assay with MGC-803, 41.8 µM; in assay [1] (setting [2]), 27.1 µM. This molecule also showed an IC50 with HepG2 of 48.2 µM.

Broadly, the IC50 is the point on the concentration scale where inhibition reaches its midpoint.

The record behind these values is ChEMBL document CHEMBL4382268, “Glycyrrhetinic acid derivatives containing aminophosphonate ester species as multidrug resistance reversers that block the NF-κB pathway and cell proliferation” (Bioorg Med Chem Lett, 2018).
